Experimental data published in ChEMBL document CHEMBL1687886, “N-cyclic bay-substituted perylene G-quadruplex ligands have selective antiproliferative effects on cancer cells and induce telomere damage” (J Med Chem, 2011).
Calls of active or inactive are those of the source. No cut-off for these calls is given here.

Legend:
[1] = test system: PC-3; test: Antiproliferative activity against human PC3 after 2 to 8 days by trypan blue assay; type: functional, cell-based
Summary of the method: (§1)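 Cells seeded at 5 ×10^4 per dish; compounds freshly dissolved and added to the medium 24 h after plating, at 0.5 μM or 3 μM (3 μM only for one derivative). Cell number by Coulter counting and viability by trypan blue exclusion daily, day 1 to day 8. Growth inhibition of treated vs untreated cells calculated at days 2, 4, 6 and 8. Representative experiments in quintuplicate, SD shown.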

[2] = test system: Nucleic Acid; test: Binding affinity to human 21-TT G-quadruplex DNA structure assessed as second step association constant by electrospray ionization mass spectrometry; type: nucleic-acid assay
Summary of the method: (§2)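 ESI-MS in 150 mM ammonium acetate; DNA 5 μM final (per duplex or quadruplex unit); ligand at drug/DNA ratios 0.5 to 4. Methanol (15%) added just before injection, after binding equilibrium. K1 and K2 for 1:1 and 2:1 complexes, and % bound DNA, taken from relative peak intensities assuming equal response factors. At least three repeats.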

[3] = test system: Nucleic Acid; test: Binding affinity to human DK66 duplex DNA structure assessed as first step association constant by electrospray ionization mass spectrometry; type: nucleic-acid assay; summary of the method: as §2
[4] = test system: Nucleic Acid; test: Stabilization of human duplex DNA T-loop assessed as change in melting temperature at 1 uM by FRET assay; type: nucleic-acid assay
[5] = test system: Nucleic Acid; test: Binding affinity to human 21-TT G-quadruplex DNA structure assessed as bound DNA at 5:5 DNA to drug ratio by electrospray ionization mass spectrometry; type: nucleic-acid assay; summary of the method: as §2
[6] = test system: Nucleic Acid; test: Binding affinity to human 21-TT G-quadruplex DNA structure assessed as bound DNA at 5:10 DNA to drug ratio by electrospray ionization mass spectrometry; type: nucleic-acid assay; summary of the method: as §2
[7] = test system: Nucleic Acid; test: Binding affinity to human DK66 duplex DNA structure assessed as bound DNA at 5:20 DNA to drug ratio by electrospray ionization mass spectrometry; type: nucleic-acid assay; summary of the method: as §2
[8] = test system: Nucleic Acid; test: Binding affinity to human 21-TT G-quadruplex DNA structure at 1:5 DNA to calf thymus DNA ratio by competitive inhibition assay; type: nucleic-acid assay; design: concentration or dose not given beside the values
Summary of the method: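 ESI-MS competition: quadruplex DNA and ligand each 5 μM final, plus calf thymus DNA at duplex/quadruplex ratios 1 and 5 (by phosphate concentration), in ammonium acetate. Percentage bound quadruplex and normalized bound quadruplex (N%) measured by mass spectrometry. SD over at least three independent experiments.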

[9] = test system: BJ; test: Induction of DNA damage response in human BJ cells expressing SV40 early region EHLT assessed as phosphorylation of gamma H2AX at 0.25 uM after 24 hrs by immunofluorescence method; type: functional, cell-based
Summary of the method: (§3)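 BJ-EHLT and BJ-hTERT fibroblasts exposed to a range of concentrations for 24 h. Fixed in 2% formaldehyde, permeabilized in 0.25% Triton X-100, immunostained for γ-H2AX and 53BP1. Percentage of positive cells scored. Three independent experiments, SD.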

[10] = test system: BJ; test: Induction of telomere dysfunction induced foci n human BJ cells expressing SV40 early protein EHLT assessed as increase in gamma H2AX/TRF1 co-localization by Deconvolution microscopy; type: functional, cell-based
Summary of the method: (§4)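 BJ-EHLT cells stained for TRF1 together with γ-H2AX or 53BP1 and imaged by deconvolution microscopy. Cells with four or more γ-H2AX/TRF1 foci scored as TIF positive; percentage of TIF-positive cells and mean TIFs per nucleus recorded. Mean of three experiments, SD.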

[11] = test system: BJ; test: Delocalization of POT1 protein from […] in human BJ cells expressing SV40 early protein EHLT after 24 hrs by chromatin immunoprecipitation assay; type: functional, cell-based
Summary of the method: (§5)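 BJ-EHLT cells treated 24 or 72 h. Formaldehyde-crosslinked chromatin immunoprecipitated with anti-TRF1, anti-TRF2 or anti-POT1; β-actin antibody as negative control. Precipitates blotted and probed for telomeric repeats (ALU probe as nonspecific). Densitometry gives percentage of precipitated DNA relative to input (10% and 1%). Four independent experiments, SD.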

[12] = test system: BJ; test: Delocalization of TRF1 protein from […] in human BJ cells expressing SV40 early protein EHLT by chromatin immunoprecipitation assay; type: functional, cell-based; summary of the method: as §5
[13] = test system: BJ; test: Delocalization of TRF2 protein from […] in human BJ cells expressing SV40 early protein EHLT by chromatin immunoprecipitation assay; type: functional, cell-based; summary of the method: as §5
[14] = test system: BJ; test: Growth inhibition of human BJ cells expressing SV40 early region EHLT at 0.5 uM on day 8 by trypan blue assay; type: functional; settings: 192 h, read-out: GI; summary of the method: as §1
[15] = test system: BJ; test: Cell cycle arrest in human BJ cells expressing TERT assessed as accumulation at S stage at 0.5 uM after 24 hrs by propidium iodide staining based flow cytometry (reference value: 21%); type: ADME
[16] = test system: BJ; test: Cell cycle arrest in human BJ cells expressing TERT assessed as accumulation at G2/M stage at 0.5 uM after 24 hrs by propidium iodide staining based flow cytometry (reference value: 17%); type: ADME
[17] = test system: BJ; test: Cell cycle arrest in human BJ cells expressing TERT assessed as accumulation at S stage at 0.5 uM after 48 hrs by propidium iodide staining based flow cytometry (reference value: 12%); type: ADME
[18] = test system: BJ; test: Cell cycle arrest in human BJ cells expressing TERT assessed as accumulation at G2/M stage at 0.5 uM after 48 hrs by propidium iodide staining based flow cytometry (reference value: 6%); type: ADME
[19] = test system: BJ; test: Cell cycle arrest in human BJ cells expressing TERT assessed as accumulation at G0/G1 stage at 0.5 uM after 96 hrs by propidium iodide staining based flow cytometry (reference value: 86%); type: ADME
[20] = test system: BJ; test: Cell cycle arrest in human BJ cells expressing TERT assessed as accumulation at S stage at 0.5 uM after 96 hrs by propidium iodide staining based flow cytometry (reference value: 9%); type: ADME
[21] = test system: BJ; test: Cell cycle arrest in human BJ cells expressing TERT assessed as accumulation at G2/M stage at 0.5 uM after 96 hrs by propidium iodide staining based flow cytometry (reference value: 4%); type: ADME
[22] = test system: HT-29; test: Cytotoxicity against human HT-29 cells after 4 days by clonogenic assay relative to control; type: functional, cell-based; settings: HT-29, 96 h
Summary of the method: (§6)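 Clonogenic survival: cells seeded at 2 × 10^5 per dish and exposed for 4 days to 0.5-2 μM. Surviving fraction taken as absolute survival of treated over control. Four experiments, each in triplicate; mean with SD.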

[23] = test system: M14; test: Cytotoxicity against human M14 cells after 4 days by clonogenic assay relative to control; type: functional, cell-based; settings: M14, 96 h; summary of the method: as §6
[24] = molecular target: Telomerase reverse transcriptase (Homo sapiens, UniProt O14746); test: Inhibition of human Telomerase activity in cell free system by TRAP assay
Sequence of Telomerase reverse transcriptase (O14746 whole entry): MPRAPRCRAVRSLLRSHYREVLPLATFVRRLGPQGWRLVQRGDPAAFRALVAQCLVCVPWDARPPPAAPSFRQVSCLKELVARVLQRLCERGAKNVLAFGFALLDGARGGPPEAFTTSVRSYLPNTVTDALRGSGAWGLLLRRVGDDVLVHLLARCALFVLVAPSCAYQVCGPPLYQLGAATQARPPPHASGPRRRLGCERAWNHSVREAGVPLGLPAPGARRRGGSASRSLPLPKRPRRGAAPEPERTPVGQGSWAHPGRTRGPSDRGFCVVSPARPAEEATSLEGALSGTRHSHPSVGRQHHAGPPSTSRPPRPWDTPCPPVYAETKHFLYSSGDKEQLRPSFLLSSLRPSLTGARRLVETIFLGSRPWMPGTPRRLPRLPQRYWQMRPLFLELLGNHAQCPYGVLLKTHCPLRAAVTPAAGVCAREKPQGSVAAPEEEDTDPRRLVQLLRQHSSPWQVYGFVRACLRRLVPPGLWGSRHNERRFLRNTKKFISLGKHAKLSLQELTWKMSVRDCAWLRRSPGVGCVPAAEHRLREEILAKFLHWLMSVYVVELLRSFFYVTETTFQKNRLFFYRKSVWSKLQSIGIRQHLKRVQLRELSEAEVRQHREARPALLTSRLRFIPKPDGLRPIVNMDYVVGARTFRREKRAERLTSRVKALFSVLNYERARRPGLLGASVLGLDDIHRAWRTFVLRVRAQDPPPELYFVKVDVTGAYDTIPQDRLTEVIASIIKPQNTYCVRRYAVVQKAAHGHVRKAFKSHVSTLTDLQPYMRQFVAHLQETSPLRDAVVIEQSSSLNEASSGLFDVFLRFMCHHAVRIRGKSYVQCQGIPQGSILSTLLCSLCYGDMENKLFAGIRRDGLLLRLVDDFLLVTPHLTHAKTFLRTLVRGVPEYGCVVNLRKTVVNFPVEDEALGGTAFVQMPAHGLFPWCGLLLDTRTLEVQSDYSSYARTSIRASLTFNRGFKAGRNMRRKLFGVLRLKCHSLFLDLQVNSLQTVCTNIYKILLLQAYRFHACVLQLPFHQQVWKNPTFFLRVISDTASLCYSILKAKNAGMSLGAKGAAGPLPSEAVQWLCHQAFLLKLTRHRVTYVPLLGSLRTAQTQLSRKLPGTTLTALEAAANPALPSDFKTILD
Summary of the method: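 Cell-free TRAP: protein extract incubated with compound at 1 to 50 μM so telomerase elongates the substrate oligonucleotide. Before PCR, phenol/chloroform/isoamyl-alcohol (50:49:1) extraction removes the ligand and DNA is precipitated overnight at -20 °C. Amplification uses a 36 bp ITAS; products are resolved on 12% PAGE and stained with SYBR Green. Signals are corrected by the no-extract control and normalized to untreated, giving dose-response IC50. Mean of three experiments.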

[25] = test system: BJ; test: Induction of DNA damage response in human BJ cells expressing human TERT assessed as phosphorylation of gamma H2AX at 1 uM after 24 hrs by immunofluorescence; type: functional, cell-based; summary of the method: as §3
[26] = test system: BJ; test: Induction of telomere dysfunction induced foci n human BJ cells expressing SV40 early protein EHLT assessed as increase in 53BP1/TRF1 co-localization by Deconvolution microscopy; type: functional, cell-based; summary of the method: as §4
[27] = test system: BJ; test: Induction of DNA damage n human BJ cells expressing SV40 early protein EHLT assessed as increase in gamma-H2Ax phosphorylation at 0.5 uM; type: functional; summary of the method: as §3

log Ks [2]: 5 | log Ks [3]: 3.9 | ΔTm [4]: -0.2 °C | Activity [5]: 56% | Activity [6]: 75% | Activity [7]: 21% | Activity [8]: 39% | Activity [15]: 21.1% | Activity [16]: 16.1% | Activity [17]: 14% | Activity [18]: 7.6% | Activity [19]: 96.3% | Activity [20]: 1.5% | Activity [21]: 2.2% | IC50 [24]: 10000 nM
Compound: O=C1c2ccc3c4ccc5c6c(cc(N7CCCCC7)c(c7ccc(c2c37)C(=O)N1CCOCCN1CCCCC1)c64)C(=O)N(CCOCCN1CCCCC1)C5=O
Activity [1]: Active | Activity [9]: Active | Activity [10]: Active | Activity [11]: Active | Activity [12]: inactive | Activity [13]: inactive | inhibition of growth at 0.5 µM [14]: 50% | IC50 [22]: 1100 nM | IC50 [23]: 800 nM | Activity [25]: inactive | Activity [26]: Active | Activity [27]: 50%
